The source made the active and inactive calls. The calls are words filed in the database; no cut-off is given here.
How the values were obtained:
MV4-11 [1] = assay: Effect on total Rb protein levels in human MV4-11 cells at GI50 after 12 to 24 hrs by Western blot analysis; format: cell-based
Procedure, shortened: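 MV4-11 cells were treated for 12 or 24 h, then analysed by Western blot for Rb, including phospho-Ser780. β-Actin served as the loading control. Data are representative of two independent experiments.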

MV4-11 [2] = assay: Cell cycle arrest in human MV4-11 cells assessed as accumulation at G2/M phase at 0.04 uM after 24 hrs by propidium iodide staining based flow cytometry (reference value: 17.94%); format: functional
MV4-11 [3] = assay: Cell cycle arrest in human MV4-11 cells assessed as accumulation at sub-G1 phase at 0.40 uM after 24 hrs by propidium iodide staining based flow cytometry (reference value: 1.99%); format: functional
MV4-11 [4] = assay: Cell cycle arrest in human MV4-11 cells assessed as accumulation at sub-G1 phase at 0.20 uM after 24 hrs by propidium iodide staining based flow cytometry (reference value: 1.99%); format: functional
MV4-11 [5] = assay: Cell cycle arrest in human MV4-11 cells assessed as accumulation at G1 phase at 0.20 uM after 24 hrs by propidium iodide staining based flow cytometry (reference value: 61.01%); format: functional
MV4-11 [6] = assay: Cell cycle arrest in human MV4-11 cells assessed as accumulation at S phase at 0.40 uM after 24 hrs by propidium iodide staining based flow cytometry (reference value: 19.07%); format: functional
MV4-11 [7] = assay: Cell cycle arrest in human MV4-11 cells assessed as accumulation at G2/M phase at 0.40 uM after 24 hrs by propidium iodide staining based flow cytometry (reference value: 17.94%); format: functional
[8] = Cmax in albino Wistar rat at 5 mg/kg, iv up to 24 hrs by LC-MS/MS analysis; format: ADME, organism-based; design: dose 5 mg/kg, route intravenous; conditions: in vivo
[9] = Cmax in BALB/c mouse at 2 mg/kg, iv up to 24 hrs by LC-MS/MS analysis; format: ADME, organism-based; design: dose 2 mg/kg, route intravenous; conditions: in vivo
[10] = Dissociation constant, pKa of the compound by pH-metric titration method; format: physicochemical
[11] = molecular target: Voltage-gated inwardly rectifying potassium channel KCNH2 (Homo sapiens, UniProt Q12809); assay: Inhibition of human ERG expressed in CHO cells by patch clamp electrophysiology; format: cell-based
Voltage-gated inwardly rectifying potassium channel KCNH2, sequence (Q12809 whole entry): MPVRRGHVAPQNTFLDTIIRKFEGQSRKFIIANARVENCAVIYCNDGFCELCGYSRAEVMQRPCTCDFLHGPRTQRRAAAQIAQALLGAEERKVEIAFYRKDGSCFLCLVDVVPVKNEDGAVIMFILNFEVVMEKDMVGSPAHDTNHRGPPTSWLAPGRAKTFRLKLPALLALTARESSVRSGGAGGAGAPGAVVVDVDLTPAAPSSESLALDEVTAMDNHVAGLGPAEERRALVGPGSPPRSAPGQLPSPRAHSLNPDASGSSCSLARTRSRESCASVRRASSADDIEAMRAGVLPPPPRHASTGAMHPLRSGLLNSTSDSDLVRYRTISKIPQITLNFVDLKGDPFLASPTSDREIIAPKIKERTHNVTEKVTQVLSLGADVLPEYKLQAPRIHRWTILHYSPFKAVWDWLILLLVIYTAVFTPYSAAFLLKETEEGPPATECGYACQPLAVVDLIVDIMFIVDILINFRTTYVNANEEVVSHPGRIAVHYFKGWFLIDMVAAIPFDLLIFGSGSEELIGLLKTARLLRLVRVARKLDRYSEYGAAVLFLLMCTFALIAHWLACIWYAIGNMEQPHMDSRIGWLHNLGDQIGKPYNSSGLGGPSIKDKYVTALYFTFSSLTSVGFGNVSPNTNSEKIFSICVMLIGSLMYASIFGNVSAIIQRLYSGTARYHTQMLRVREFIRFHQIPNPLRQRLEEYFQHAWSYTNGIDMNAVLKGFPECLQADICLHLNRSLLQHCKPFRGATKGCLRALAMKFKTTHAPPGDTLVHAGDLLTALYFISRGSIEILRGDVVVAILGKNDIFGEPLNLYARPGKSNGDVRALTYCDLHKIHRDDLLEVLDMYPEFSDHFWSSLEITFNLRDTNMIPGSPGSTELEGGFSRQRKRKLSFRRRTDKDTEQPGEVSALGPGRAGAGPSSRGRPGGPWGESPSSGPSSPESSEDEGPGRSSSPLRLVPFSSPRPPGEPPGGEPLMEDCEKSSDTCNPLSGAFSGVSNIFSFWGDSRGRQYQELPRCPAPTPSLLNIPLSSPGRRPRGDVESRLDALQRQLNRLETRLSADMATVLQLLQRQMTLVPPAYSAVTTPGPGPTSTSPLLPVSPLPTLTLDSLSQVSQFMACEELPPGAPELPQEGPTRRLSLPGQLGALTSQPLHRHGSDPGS
Procedure, shortened: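 Cardiac toxicity assay in CHO cells expressing hERG; IC50 determined.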

[12] = Half life in BALB/c mouse at 2 mg/kg, iv up to 24 hrs by LC-MS/MS analysis; format: ADME, organism-based; conditions: in vivo
Procedure, shortened: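 Single-dose pharmacokinetics in male BALB/c mice, 2 mg/kg IV or 10 mg/kg PO.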

MV4-11 [13] = assay: Antitumor activity against human MV4-11 cells xenografted in nude BALB/c mouse assessed as tumor growth inhibition at 100 mg/kg, po qd administered for 33 consecutive days and left untreated for another 50 days; format: functional, organism-based
[14] = AUC (0 to t) in albino Wistar rat at 5 mg/kg, iv up to 24 hrs by LC-MS/MS analysis; format: ADME, organism-based; design: dose 5 mg/kg, time < 24 hr, route intravenous; conditions: in vivo
[15] = AUC (0 to t) in BALB/c mouse at 10 mg/kg administered via oral gavage measured up to 24 hrs by LC-MS/MS analysis; format: ADME, organism-based; design: dose 10 mg/kg, time < 24 hr, route oral; conditions: in vivo
Homo sapiens [16] = organism: Homo sapiens; assay: Selectivity ratio of Ki for CDK2/cyclin A (unknown origin) to Ki for CDK6/cyclin D3 (unknown origin)
Procedure, shortened: (§1)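 Apparent Ki for each CDK–cyclin complex (CDK4–cyclin D1, CDK6–cyclin D3, CDK2–cyclin A) calculated from the half-maximal inhibition (IC50) and that kinase's Km(ATP). The selectivity ratio is the CDK2 Ki divided by the CDK4 or CDK6 Ki.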

Homo sapiens [17] = organism: Homo sapiens; assay: Selectivity ratio of Ki for CDK2/cyclin A (unknown origin) to Ki for CDK4/cyclin D1 (unknown origin); procedure, shortened: as §1
Cytochrome P450 3A4 = Cytochrome P450 3A4 (Homo sapiens, UniProt P08684); assay: Inhibition of CYP3A4 in human liver microsomes using midazolam as substrate in presence of NADPH; format: ADME
Cytochrome P450 3A4, sequence (P08684 whole entry, canonical isoform): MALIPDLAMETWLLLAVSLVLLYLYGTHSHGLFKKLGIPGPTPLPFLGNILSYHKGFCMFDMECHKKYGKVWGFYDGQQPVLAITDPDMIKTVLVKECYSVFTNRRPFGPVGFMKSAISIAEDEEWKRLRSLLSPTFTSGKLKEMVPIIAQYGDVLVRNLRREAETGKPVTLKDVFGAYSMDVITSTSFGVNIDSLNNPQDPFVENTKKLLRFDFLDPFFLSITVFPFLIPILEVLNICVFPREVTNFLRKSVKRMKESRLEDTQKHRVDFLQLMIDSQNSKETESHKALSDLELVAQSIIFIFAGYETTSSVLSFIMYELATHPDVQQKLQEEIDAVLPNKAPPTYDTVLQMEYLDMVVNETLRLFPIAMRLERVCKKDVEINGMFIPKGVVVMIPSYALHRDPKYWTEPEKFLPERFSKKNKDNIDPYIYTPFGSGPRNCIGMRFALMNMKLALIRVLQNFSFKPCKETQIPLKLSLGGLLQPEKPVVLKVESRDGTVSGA
Procedure, shortened: (§2)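 Human liver microsomes with NADPH and isoform-specific probe substrate (midazolam CYP3A4, dextromethorphan CYP2D6, ethoxyresorufin CYP1A, tolbutamide CYP2C9, mephenytoin CYP2C19); IC50 reported in µM.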

[18] = Efflux ratio of apparent permeability co-efficient from basolateral to apical side over apical to basolateral side in human Caco2 cells; format: ADME, cell-based; conditions: Caco-2
Procedure, shortened: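 Caco-2 monolayer assay measuring the apparent permeability coefficient (P_app, 10^-6 cm/s) in the A→B and B→A directions. Efflux ratio is the mean P_app B-A divided by the mean P_app A-B.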

MV4-11 [19] = assay: Antitumor activity against human MV4-11 cells xenografted in nude BALB/c mouse assessed as tumor growth inhibition at 100 mg/kg, po qd administered for 33 consecutive days measured post last dose; format: functional; conditions: MV4-11, po, read-out: TGI
[20] = molecular target: Dual specificity tyrosine-phosphorylation-regulated kinase 2 (Homo sapiens) (UniProt Q92630); assay: Inhibition of full-length human DYRK2 (1 to 528 amino acid residues) expressed in mammalian expression system at 1 uM in presence of [gamma-33P]-ATP […]
Dual specificity tyrosine-phosphorylation-regulated kinase 2 (Homo sapiens), sequence (Q92630 whole entry, the tested form may be a part): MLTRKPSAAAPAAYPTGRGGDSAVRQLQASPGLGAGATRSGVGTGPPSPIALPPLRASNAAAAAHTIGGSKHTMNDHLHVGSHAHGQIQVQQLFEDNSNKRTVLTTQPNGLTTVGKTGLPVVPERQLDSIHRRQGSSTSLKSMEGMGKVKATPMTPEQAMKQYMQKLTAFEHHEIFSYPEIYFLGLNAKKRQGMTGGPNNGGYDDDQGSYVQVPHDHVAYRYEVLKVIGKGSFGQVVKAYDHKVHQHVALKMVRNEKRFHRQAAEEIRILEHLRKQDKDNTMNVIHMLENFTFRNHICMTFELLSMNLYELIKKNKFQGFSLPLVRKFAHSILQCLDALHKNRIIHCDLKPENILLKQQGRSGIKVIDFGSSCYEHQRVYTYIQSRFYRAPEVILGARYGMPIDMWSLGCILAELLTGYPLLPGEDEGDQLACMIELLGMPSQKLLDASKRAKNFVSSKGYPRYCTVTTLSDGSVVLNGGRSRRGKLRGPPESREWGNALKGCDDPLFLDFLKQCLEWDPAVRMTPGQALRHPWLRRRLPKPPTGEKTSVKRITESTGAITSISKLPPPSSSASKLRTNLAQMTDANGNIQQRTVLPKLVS
Procedure, shortened: (§3)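 Broad kinome panel of 369 kinases screened at 1 µM test concentration.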

[21] = molecular target: LIM domain kinase 1 (Homo sapiens) (UniProt P53667); assay: Inhibition of full-length human LIMK1 (1 to 647 amino acid residues) expressed in bacterial expression system at 1 uM in presence of [gamma-33P]-ATP […]; procedure, shortened: as §3
LIM domain kinase 1 (Homo sapiens), sequence (P53667 whole entry, looked up, the tested form may be a part): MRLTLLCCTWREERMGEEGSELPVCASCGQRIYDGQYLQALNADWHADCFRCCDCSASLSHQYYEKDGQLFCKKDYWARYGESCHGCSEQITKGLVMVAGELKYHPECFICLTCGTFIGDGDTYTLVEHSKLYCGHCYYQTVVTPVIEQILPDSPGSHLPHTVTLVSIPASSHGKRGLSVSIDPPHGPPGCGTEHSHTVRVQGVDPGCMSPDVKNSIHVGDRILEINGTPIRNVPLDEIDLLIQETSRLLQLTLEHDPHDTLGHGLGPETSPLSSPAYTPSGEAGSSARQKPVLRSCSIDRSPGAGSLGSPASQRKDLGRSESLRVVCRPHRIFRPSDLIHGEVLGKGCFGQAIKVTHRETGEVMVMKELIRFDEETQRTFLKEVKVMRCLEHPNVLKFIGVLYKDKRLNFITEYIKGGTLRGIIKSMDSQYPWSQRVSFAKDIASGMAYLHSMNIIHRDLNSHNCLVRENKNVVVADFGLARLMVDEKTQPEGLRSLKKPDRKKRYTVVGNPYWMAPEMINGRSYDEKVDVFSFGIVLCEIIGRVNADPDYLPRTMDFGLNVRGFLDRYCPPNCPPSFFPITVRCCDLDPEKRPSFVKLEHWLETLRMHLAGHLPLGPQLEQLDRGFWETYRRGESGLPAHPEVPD

[22] = molecular target: Cyclin-dependent kinase 4/cyclin D1 (Homo sapiens, UniProt P11802); assay: Inhibition of CDK4/cyclin D1 (unknown origin) in presence of [gamma-33P]-ATP […]; format: protein-complex assay; conditions: read-out: Ki(app)
[23] = Half-life in albino Wistar rat at 5 mg/kg, iv up to 24 hrs by LC-MS/MS analysis; format: ADME, organism-based; conditions: in vivo
Procedure, shortened: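 Single-dose pharmacokinetics in male albino Wistar rats, 5 mg/kg IV.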

Cytochrome P450 2C19 = Cytochrome P450 2C19 (Homo sapiens, UniProt P33261); assay: Inhibition of CYP2C19 in human liver microsomes using mephenytoin as substrate in presence of NADPH; format: ADME; procedure, shortened: as §2
Cytochrome P450 2C19, sequence (P33261 whole entry): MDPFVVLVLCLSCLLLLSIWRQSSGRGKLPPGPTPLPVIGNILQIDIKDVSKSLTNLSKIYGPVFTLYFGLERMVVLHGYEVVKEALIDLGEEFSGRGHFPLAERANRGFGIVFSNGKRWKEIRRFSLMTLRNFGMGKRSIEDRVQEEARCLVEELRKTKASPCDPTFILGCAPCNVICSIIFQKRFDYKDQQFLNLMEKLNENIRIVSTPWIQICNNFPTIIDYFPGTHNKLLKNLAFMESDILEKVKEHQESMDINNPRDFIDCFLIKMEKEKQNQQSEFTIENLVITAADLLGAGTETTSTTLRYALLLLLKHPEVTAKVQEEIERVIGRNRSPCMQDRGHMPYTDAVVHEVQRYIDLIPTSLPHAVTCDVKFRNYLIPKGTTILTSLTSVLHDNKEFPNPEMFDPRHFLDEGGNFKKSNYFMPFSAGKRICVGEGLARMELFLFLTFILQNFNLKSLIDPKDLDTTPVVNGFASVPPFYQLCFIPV

[24] = Clearance in BALB/c mouse at 2 mg/kg, iv up to 24 hrs by LC-MS/MS analysis; format: ADME, organism-based; conditions: in vivo
[25] = molecular target: Cyclin-dependent kinase 1/cyclin B1 (Homo sapiens) (UniProt P06493+P14635); assay: Inhibition of CDK1/cyclin B (unknown origin) in presence of [gamma-33P]-ATP […]; format: protein-complex assay
Cyclin-dependent kinase 1/cyclin B1 (Homo sapiens), sequence (P06493 whole entry, looked up): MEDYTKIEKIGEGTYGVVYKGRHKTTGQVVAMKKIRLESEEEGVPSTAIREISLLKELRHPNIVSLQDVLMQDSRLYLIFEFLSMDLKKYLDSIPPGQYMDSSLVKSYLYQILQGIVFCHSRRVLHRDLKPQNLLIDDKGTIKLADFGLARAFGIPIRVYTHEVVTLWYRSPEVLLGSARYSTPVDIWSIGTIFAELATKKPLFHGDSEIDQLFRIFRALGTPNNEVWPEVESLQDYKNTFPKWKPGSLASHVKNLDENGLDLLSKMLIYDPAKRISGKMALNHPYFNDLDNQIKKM
Cyclin-dependent kinase 1/cyclin B1 (Homo sapiens), sequence (P14635 whole entry, looked up): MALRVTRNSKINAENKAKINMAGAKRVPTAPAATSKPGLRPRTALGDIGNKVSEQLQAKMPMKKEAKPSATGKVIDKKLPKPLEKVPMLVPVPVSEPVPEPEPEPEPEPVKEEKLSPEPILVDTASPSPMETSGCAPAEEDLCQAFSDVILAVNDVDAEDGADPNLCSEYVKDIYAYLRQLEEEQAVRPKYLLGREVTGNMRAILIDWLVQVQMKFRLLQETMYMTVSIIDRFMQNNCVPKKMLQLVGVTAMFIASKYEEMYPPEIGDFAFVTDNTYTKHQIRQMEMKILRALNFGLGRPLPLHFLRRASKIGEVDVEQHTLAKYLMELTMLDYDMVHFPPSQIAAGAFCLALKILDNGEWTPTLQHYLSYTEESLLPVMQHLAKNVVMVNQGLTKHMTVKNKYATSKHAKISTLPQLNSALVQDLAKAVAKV

[26] = molecular target: Cyclin-dependent kinase 7/ cyclin H (Homo sapiens) (UniProt P51946+P50613); assay: Inhibition of CDK7/cyclin H (unknown origin) in presence of [gamma-33P]-ATP […]; format: protein-complex assay
Cytochrome P450 1A2 = Cytochrome P450 1A2 (Homo sapiens, UniProt P05177); assay: Inhibition of CYP1A2 in human liver microsomes using ethoxyresorufin as substrate in presence of NADPH; format: ADME; procedure, shortened: as §2
Cytochrome P450 1A2, sequence (P05177 whole entry): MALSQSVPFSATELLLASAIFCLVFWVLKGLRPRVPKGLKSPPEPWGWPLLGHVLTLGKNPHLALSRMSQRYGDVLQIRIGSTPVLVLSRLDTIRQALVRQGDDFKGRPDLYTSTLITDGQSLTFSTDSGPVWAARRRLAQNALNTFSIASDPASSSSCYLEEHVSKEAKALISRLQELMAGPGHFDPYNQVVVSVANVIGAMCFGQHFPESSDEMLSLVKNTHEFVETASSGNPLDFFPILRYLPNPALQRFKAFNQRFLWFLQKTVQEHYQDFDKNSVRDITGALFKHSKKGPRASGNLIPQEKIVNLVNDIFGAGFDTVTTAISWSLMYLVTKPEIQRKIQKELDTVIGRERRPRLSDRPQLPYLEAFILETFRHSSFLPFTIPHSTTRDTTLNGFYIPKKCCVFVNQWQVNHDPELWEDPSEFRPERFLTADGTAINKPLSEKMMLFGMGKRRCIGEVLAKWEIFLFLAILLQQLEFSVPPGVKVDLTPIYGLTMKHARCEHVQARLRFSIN

MV4-11 [27] = assay: Antitumor activity against human MV4-11 cells xenografted in nude BALB/c mouse assessed as tumor volume at 100 mg/kg, po qd administered for 33 consecutive days measured on day 31; format: functional
MV4-11 [28] = assay: Antitumor activity against human MV4-11 cells xenografted in nude BALB/c mouse assessed as tumor growth inhibition at 100 mg/kg, po qd administered for 33 consecutive days measured on day 50; format: functional, organism-based

Compound: CC(=O)c1c(C)c2cnc(Nc3ccc(N4CCNCC4)cn3)nc2n(C2CCCC2)c1=O [PALBOCICLIB]
- Activity (MV4-11 [1]): Toxic
- Activity (MV4-11 [2]): 13.4%
- Activity (MV4-11 [3]): 2.93%
- Activity (MV4-11 [4]): 4.22%
- Activity (MV4-11 [5]): 80.66%
- Activity (MV4-11 [6]): 6.02%
- Activity (MV4-11 [7]): 5.69%

Compound: Cc1nc(NC2CCCC2)sc1-c1ccnc(Nc2ccc(N3CCOCC3)cn2)n1
- Cmax [8]: 38.8 µM
- Cmax [9]: 2300 nM
- pKa [10]: 3.98 to 5.68
- IC50 [11]: > 10 µM
- half-life [12]: 102 min
- TGI (MV4-11 [13]): Active
- AUC(0-t) at 24 h [14]: 15.9 µM·h
- AUC(0-t) at 24 h [15]: 5.9 µM·h
- Ratio Ki (Homo sapiens [16]): 156
- Ratio Ki (Homo sapiens [17]): > 1200
- IC50 (Cytochrome P450 3A4): > 25 µM
- efflux ratio [18]: 0.396 to 4
- inhibition in vivo at 100 mg/kg (MV4-11 [19]): 76%
- inhibition [20]: Active
- inhibition [21]: Active
- Ki [22]: 4 nM
- half-life [23]: 252 min
- IC50 (Cytochrome P450 2C19): > 25 µM
- clearance [24]: 58.3 mL/min/kg
- Ki(app) [25]: inactive
- Ki(app) [26]: inactive
- IC50 (Cytochrome P450 1A2): > 25 µM
- T/C (MV4-11 [27]): 30%
- TGI (MV4-11 [28]): Active
